Reference: PubChem BioAssay AID602223 (Southern Research Specialized Biocontainment Screening …, 2012)
Inconclusive results are not listed. The source made the active and inactive calls.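 The calls were made as follows: active = inhibition of 30% or more at any tested concentration; inactive = the rest, inconclusive results apart.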

The compounds below were run against M1-family alanyl aminopeptidase (Plasmodium falciparum 3D7) (assay: PfM1AAP enzyme inhibition, dose response, selectivity assay for PfM17LAP inhibitor project, biochemical, QFRET, H-Leu-NHMec substrate, set 2 (AID 602223)). Conditions: recombinant PfM1AAP, H-Leu-NHMec fluorogenic cleavage.
Method in brief: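 System: recombinant protease; also added: 0.1 mM fluorogenic substrate; doses: concentration series from 100 µM down to 0.2 µM; incubation: 90 min, room temperature; detection: fluorescence of liberated NHMec, excitation 370 nm, emission 460 nm; repeats: triplicate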

Row | SMILES | IC50
1 | O=C(Cc1ccc2c(c1)CCCC2)NO | 1.41 µM
2 | COc1ccc(CC(=O)NO)cc1 | 4.58 µM
3 | COc1ccc(CCCC(=O)NO)cc1 | 95.8 µM
4 | O=C(Cc1ccc(OCc2ccccc2)cc1)NO | 2.89 µM
5 | O=C(Cc1ccc(Oc2ccccc2)cc1)NO | 5.45 µM
6 | Cc1ccc(CC(=O)NO)cc1 | 5.77 µM
7 | CCCCCCCCCC(=O)NO | 13.3 µM
8 | CCCCOc1ccc(C(=O)NO)cc1 | 99.1 µM
9 | CCCCc1ccc(CC(=O)NO)cc1 | 2.57 µM
10 | CC(C)COc1ccc(CC(=O)NO)cc1 | 23.2 µM

Results, then the compound that gave them:

Row | IC50 | SMILES
11 | 14 µM | CCCCOc1ccc(CC(=O)NO)cc1
12 | 7 µM | CCOc1ccc(CC(=O)NO)cc1

Same assay, conditions: recombinant PfM1AAP, H-Leu-NHMec fluorogenic cleavage; at 100 µM (top of the series)

Row | SMILES | inhibition
13 | CC(C)(C(=O)NO)c1ccccc1 | inactive
14 | CN(O)C(=O)Cc1ccc(OCc2ccccc2)cc1 | inactive
15 | CCCCOc1ccc(CNc2c(N(C)O)c(=O)c2=O)cc1 | inactive
16 | CCCCOc1ccc(CNc2c(N(O)Cc3ccccc3)c(=O)c2=O)cc1 | inactive

Now from value to compound:

Row | inhibition | SMILES
17 | inactive | COC(=O)Cc1ccc(OCCN(C)C)cc1
18 | inactive | CCCCOc1ccc(CC(=O)N(C)O)cc1
19 | inactive | CCCCOc1ccc(CC(=O)O)cc1
20 | inactive | CCCOc1ccc(CC(=O)OC)cc1
